Assay results as given in ChEMBL document CHEMBL1142636 (2000).

Legend:
PC-3 = assay: Growth inhibition of human PC3 cells; type: functional
K562 = assay: Growth inhibition of human K562 cells; type: functional
IGROV-1 = assay: Growth inhibition of human IGROV1 cells; type: functional
HCT-116 = assay: Growth inhibition of human HCT116 cells; type: functional
[1] = Growth inhibition of human […] cells; type: functional
HOP-62 = assay: Growth inhibition of human HOP62 cells; type: functional
M14 = assay: Growth inhibition of human M14 cells; type: functional
CCRF-CEM = assay: Growth inhibition of human CCRF-CEM cells; type: functional
MOLT-4 = assay: Growth inhibition of human MOLT4 cells; type: functional
UO-31 = assay: Growth inhibition of human UO31 cells; type: functional
Summary of the method: (§1)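 Tested at the NCI in its human disease-oriented in vitro screen of 60 tumour cell lines, following the Monks et al. methods. Activity is expressed as GI50, given as log molar values.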

NCI-H322M = assay: Growth inhibition of human NCI-H322M cells; type: functional
MDA-N = assay: Growth inhibition of human MDA-N cells; type: functional
SNB-75 = assay: Growth inhibition of human SNB75 cells; type: functional; summary of the method: as §1
HOP-92 = assay: Growth inhibition of human HOP92 cells; type: functional
HT-29 = assay: Growth inhibition of human HT29 cells; type: functional
DU-145 = assay: Growth inhibition of human DU145 cells; type: functional
Malme-3M = assay: Growth inhibition of human MALME-3M cells; type: functional
NCI-H522 = assay: Growth inhibition of human NCI-H522 cells; type: functional
HCT-15 = assay: Growth inhibition of human HCT15 cells; type: functional
SK-MEL-5 = assay: Growth inhibition of human SK-MEL-5 cells; type: functional; summary of the method: as §1
MDA-MB-231 = assay: Growth inhibition of human MDA-MB-231 cells; type: functional
NCI-H23 = assay: Growth inhibition of human NCI-H23 cells; type: functional
[2] = Growth inhibition of human HL60(TB) cells; type: functional, HL-60(TB); settings: HL-60
KM12 = assay: Growth inhibition of human KM12 cells; type: functional
MCF7 = assay: Growth inhibition of human MCF7 cells; type: functional
NCI-H460 = assay: Growth inhibition of human NCI-H460 cells; type: functional
BT-549 = assay: Growth inhibition of human BT549 cells; type: functional
786-0 = assay: Growth inhibition of human 786-0 cells; type: functional
TK-10 = assay: Growth inhibition of human TK10 cells; type: functional; summary of the method: as §1
U-251 = assay: Growth inhibition of human U251 cells; type: functional; summary of the method: as §1
A549 = assay: Growth inhibition of human A549 cells; type: functional
[3] = Growth inhibition of human MCF7/ADR-RES cells; type: functional; settings: NCI/ADR-RES
Hs-578T = assay: Growth inhibition of human HS578T cells; type: functional
T47D = assay: Growth inhibition of human T47D cells; type: functional; summary of the method: as §1
LOX IMVI = assay: Growth inhibition of human LOX IMVI cells; type: functional
HCC 2998 = assay: Growth inhibition of human HCC2998 cells; type: functional
[4] = Growth inhibition of human OVACR5 cells; type: functional
MDA-MB-435 = assay: Growth inhibition of human MDA-MB-435 cells; type: functional
COLO 205 = assay: Growth inhibition of human COLO205 cells; type: functional
SR = assay: Growth inhibition of human SR cells; type: functional; summary of the method: as §1
SK-OV-3 = assay: Growth inhibition of human SK-OV-3 cells; type: functional; summary of the method: as §1
NCI-H226 = assay: Growth inhibition of human NCI-H226 cells; type: functional
SW-620 = assay: Growth inhibition of human SW620 cells; type: functional; summary of the method: as §1
ACHN = assay: Growth inhibition of human ACHN cells; type: functional
A498 = assay: Growth inhibition of human A498 cells; type: functional
[5] = Growth inhibition of human OVACR8 cells; type: functional
SN12C = assay: Growth inhibition of human SN12C cells; type: functional; summary of the method: as §1
RXF 393 = assay: Growth inhibition of human […] cells; type: functional
[6] = Growth inhibition of human OVACR4 cells; type: functional
SK-MEL-2 = assay: Growth inhibition of human SK-MEL-2 cells; type: functional; summary of the method: as §1
[7] = Growth inhibition of human RPMI8266 cells; type: functional
UACC-257 = assay: Growth inhibition of human UACC257 cells; type: functional; summary of the method: as §1
SF-268 = assay: Growth inhibition of human SF268 cells; type: functional; summary of the method: as §1
SNB-19 = assay: Growth inhibition of human SNB19 cells; type: functional; summary of the method: as §1
SF-539 = assay: Growth inhibition of human SF539 cells; type: functional; summary of the method: as §1
SF-295 = assay: Growth inhibition of human SF295 cells; type: functional; summary of the method: as §1

C=C(C)C(O)CCC1(C)C=Cc2c(c(C)cc3c2[nH]c2ccccc23)O1 (stereo not drawn) gave a GI50 (PC-3) of 6.61 µM, a GI50 (K562) of 2.75 µM and a GI50 (IGROV-1) of 8.32 µM. For the same compound, the GI50 (HCT-116) was 9.77 µM, the GI50 [1] was 10.2 µM and the GI50 (HOP-62) was 2.45 µM. For the same compound, the GI50 (M14) was 6.61 µM, the GI50 (CCRF-CEM) was 4.17 µM and the GI50 (MOLT-4) was 3.47 µM. The GI50 (UO-31) was 12 µM, the GI50 (NCI-H322M) was 7.94 µM and the GI50 (MDA-N) was 3.55 µM. The GI50 (SNB-75) was 3.31 µM, the GI50 (HOP-92) was 10.2 µM and the GI50 (HT-29) was 1.7 µM. It also gave an LC50 (HT-29) of 6.17 µM, a GI50 (DU-145) of 12.6 µM and a GI50 (Malme-3M) of 11.2 µM. It also gave a GI50 (NCI-H522) of 3.31 µM, a GI50 (HCT-15) of 1.95 µM and a GI50 (SK-MEL-5) of 10 µM. For the same compound, the GI50 (MDA-MB-231) was 3.47 µM, the GI50 (NCI-H23) was 10.7 µM and the GI50 [2] was 4.27 µM. The GI50 (KM12) was 2 µM, the CC50 (KM12; read-out: pLC50 (the source's name) (converted)) was 9.33 µM and the GI50 (MCF7) was 12.3 µM. The GI50 (NCI-H460) was 2.34 µM, the GI50 (BT-549) was 12.9 µM and the GI50 (786-0) was 3.89 µM. It also gave a GI50 (TK-10) of 14.1 µM, a GI50 (U-251) of 5.37 µM and a GI50 (A549) of 5.01 µM. For the same compound, the GI50 [3] was 8.91 µM, the GI50 (Hs-578T) was 3.16 µM and the GI50 (T47D) was 7.76 µM. It also gave a GI50 (LOX IMVI) of 3.09 µM, a GI50 (HCC 2998) of 2.19 µM and a GI50 [4] of 2.09 µM. For the same compound, the GI50 (MDA-MB-435) was 8.32 µM, the GI50 (COLO 205) was 2.45 µM and the GI50 (SR) was 4.47 µM. It also gave a GI50 (SK-OV-3) of 11 µM, a GI50 (NCI-H226) of 6.31 µM and a GI50 (SW-620) of 5.13 µM. It also gave a GI50 (ACHN) of 4.47 µM, a GI50 (A498) of 13.5 µM and a GI50 [5] of 10.7 µM. It also gave a GI50 (SN12C) of 9.55 µM, a GI50 (RXF 393) of 2.75 µM and a GI50 [6] of 16.6 µM. For the same compound, the GI50 (SK-MEL-2) was 2.09 µM, the GI50 [7] was 2.95 µM and the GI50 (UACC-257) was 8.13 µM. For the same compound, the GI50 (SF-268) was 5.62 µM, the GI50 (SNB-19) was 11.5 µM and the GI50 (SF-539) was 3.63 µM. It also gave a GI50 (SF-295) of 4.37 µM.
